From ChEMBL document CHEMBL4145531, “Synthesis of novel Chlorin e6-curcumin conjugates as photosensitizers for photodynamic therapy against pancreatic carcinoma” (Eur J Med Chem, 2018) come the findings set out here.

A short description of data set [1]: Induction of singlet oxygen production in DMSO assessed as DPBF absorption intensity (reference value: 100%). The data set is classed as functional. The method, boiled down: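 DPBF (50 µM in DMSO) was mixed with 1 µM photosensitizer in the dark. Samples were irradiated at 660 nm, 50 mW, 2 J/cm² for 40 s. Singlet oxygen was read as the decay of normalized DPBF absorbance at 418 nm relative to a DPBF-only control.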

Data set [2] in a line: Dark toxicity in human AsPC1 cells assessed as reduction in cell viability after 72 hrs by MTT assay. Type of data set: cell-based. The method in brief: (§1)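 AsPC-1 cells were grown in RPMI-1640, and MIA PaCa-2 and PANC-1 in DMEM, each with 10% FBS and 1% penicillin/streptomycin. 5.0 x 10^3 cells were seeded and left overnight at 37 °C. They were exposed to 0-300 µM compound for 3h without laser irradiation, then held 72h in the dark at 37 °C, 5% CO₂. Viability was read by MTT.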
(In general: Tetrazolium assays rely on reduction of a dye to a coloured formazan, in cell work by metabolically active cells.)

For a further data set, the system named is MIA PaCa-2. Description: Phototoxicity in human MIAPaCa2 cells assessed as reduction in cell viability preincubated for 3 hrs followed by 9 J/cm2 laser light irradiation and measured after 72 hrs by MTT assay. The data set is classed as functional, cell-based. Particulars: MIA PaCa-2, light or radiation study; call rule not given here. The method, boiled down: (§2)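 Cells were seeded at 5.0 x 10^3 per well and incubated overnight at 37 °C. AsPC-1 was in RPMI-1640 and MIA PaCa-2/PANC-1 in DMEM, with 10% FBS. Cells took up compound for 3h, then received 660 nm laser light (50 mW, 9 J/cm²).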

Data set [3] in a line: Selectivity index, ratio of IC50 for dark toxicity in human AsPC1 cells to IC50 for phototoxicity in human AsPC1 cells. Type of data set: cell-based. The note with it: read-out: Ratio IC50. The method in brief: (§3)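 The ratio is the dark-toxicity IC50 over the phototoxicity IC50 in the same cell line, both from 72h MTT. The dark arm received no light. The photo arm was irradiated at 660 nm, 50 mW, 9 J/cm² after 3h compound exposure.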

For another data set, the system named is PANC-1. Description: Phototoxicity in human PANC1 cells assessed as reduction in cell viability preincubated for 3 hrs followed by 9 J/cm2 laser light irradiation and measured after 72 hrs by MTT assay. Particulars: PANC-1, light or radiation study. The data set is classed as functional, cell-based. The method in brief:
as §2

Data set [4] in a line: Drug uptake in human AsPC1 cells at 5 uM by FACS analysis. Type of data set: ADME, cell-based. Particulars: aspc1, 5 µM, TDE = time-dependent effect. The method in brief: (§4)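 AsPC-1 cells (2 x 10^5) were seeded and kept in the dark at 37 °C for 24h. They were then incubated with 5 µM compound for 30 min to 24h. Cells were harvested by trypsin, washed three times in PBS and resuspended in PBS. Uptake was read as mean fluorescence intensity by FACS.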
Background: Flow cytometry measures light scatter and fluorescence of single cells or particles in a stream.

A short description of data set [5]: Dark toxicity in human PANC1 cells assessed as reduction in cell viability after 72 hrs by MTT assay. Type of data set: cell-based, PANC-1. The method in brief: as §1
Data set [6] in a line: Drug uptake in human AsPC1 cells at 5 uM after 3 to 24 hrs by FACS analysis. The data set is classed as ADME, cell-based. The note with it: aspc1, 5 µM. The method in brief: as §4
Data set [7] can be described thus: Selectivity index, ratio of IC50 for dark toxicity in human MIAPaCa2 cells to IC50 for phototoxicity in human MIAPaCa2 cells. Type of data set: cell-based, MIA PaCa-2. The note with it: read-out: Ratio IC50. The method in brief:
as §3

Data set [8] can be described thus: Dark toxicity in human MIAPaCa2 cells assessed as reduction in cell viability after 72 hrs by MTT assay. The data set is classed as cell-based, MIA PaCa-2. The method in brief: as §1
Data set [9] can be described thus: Solubility of the compound in 2% DMSO/98% de-ionized water at 8.4 uM. Type of data set: physicochemical. Particulars: buffer.
A short description of data set [10]: Selectivity index, ratio of IC50 for dark toxicity in human PANC1 cells to IC50 for phototoxicity in human PANC1 cells. The data set is classed as cell-based, PANC-1. Particulars: read-out: Ratio IC50. The method, boiled down:
as §3

The subject of another data set is ASPC1. Description: Phototoxicity in human AsPC1 cells assessed as reduction in cell viability preincubated for 3 hrs followed by 9 J/cm2 laser light irradiation and measured after 72 hrs by MTT assay. Type of data set: functional, cell-based. The note with it: ASPC1, light or radiation study. The method, boiled down: as §2
Data set [11] can be described thus: Solubility of the compound in 2% DMSO/98% de-ionized water at 7.7 uM. The data set is classed as physicochemical. Particulars: buffer.
Data set [12] is described as follows: Solubility of the compound in 2% DMSO/98% de-ionized water at 8.7 uM. Type of data set: physicochemical. The note with it: buffer.
The nature of data set [13]: Solubility of the compound in 2% DMSO/98% de-ionized water at 16 uM. Particulars: buffer. The data set is classed as physicochemical.

As to `CN(C)c1ccc2nc3ccc(=[N+](C)C)cc-3sc2c1`, in data set [1], the Activity was 33.9%.

Regarding `C=Cc1c(C)c2cc3nc(c(CC(=O)OC)c4[nH]c(cc5nc(cc1[nH]2)C(C)=C5CC)c(C)c4C(=O)NCCCCCCNC(=O)CCCC(=O)Oc1ccc(/C=C/C(=O)CC(=O)/C=C/c2ccc(O)c(OC)c2)cc1OC)C(CCC(=O)OC)C3C` (configuration not stated), the concentration for half-maximal inhibition (IC50) (as a rule, the concentration needed to halve the response being measured) at 72 h was 285 µM in [2], greater than 300 µM in data set [5] and 265 µM in data set [8]. Besides, the Activity in data set [1] was found to be 10.1%. Also, the concentration for half-maximal inhibition (IC50) with MIA PaCa-2 came to 47.3 µM; in the data set with PANC-1, 45.6 µM; in the data set with ASPC1, 10.1 µM. Further, the selectivity ratio in [3] is 28.3; in [7], 5.6; in data set [10], greater than 6.58. Besides, the Drug uptake entry was “Tde” in data set [4] and “Active” in [6]. Moreover, the solubility entry in data set [9] is recorded as “Soluble”.

With `C=Cc1c(C)c2cc3nc(c(CC(=O)OC)c4[nH]c(cc5nc(cc1[nH]2)C(C)=C5CC)c(C)c4C(=O)NCCCOCCOCCOCCCNC(=O)CCCC(=O)Oc1ccc(/C=C/C(=O)CC(=O)/C=C/c2ccc(O)c(OC)c2)cc1OC)C(CCC(=O)OC)C3C` (configuration not stated), the IC50 at 72 h in data set [2] was 193 µM; in [5], greater than 300 µM; in data set [8], greater than 300 µM. In addition, the Activity in [1] came out at 12.3%. The 50% inhibitory concentration (IC50) with MIA PaCa-2 was found to be 4.64 µM; in the data set with PANC-1 it was 15.7 µM; in the data set with ASPC1 it was 5.93 µM. The selectivity ratio in data set [3] is 32.5; in data set [7] it was greater than 64.7; in [10], greater than 19.1. The solubility entry in [11] is reported as “Soluble”. Moreover, the Drug uptake result in data set [4] is given as “Tde”; in data set [6], “Active”.

Regarding `C=Cc1c(C)c2cc3nc(c(CC(=O)OC)c4[nH]c(cc5nc(cc1[nH]2)C(C)=C5CC)c(C)c4C(=O)NCCCNC(=O)CCCC(=O)Oc1ccc(/C=C/C(=O)CC(=O)/C=C/c2ccc(O)c(OC)c2)cc1OC)C(CCC(=O)OC)C3C` (configuration not stated), the IC50 at 72 h in data set [2] was greater than 300 µM; in data set [5], greater than 300 µM; in data set [8] it was 200 µM. Moreover, the Activity in data set [1] is 7.39%. The IC50 in the data set with MIA PaCa-2 was determined as 4.2 µM; in the data set on PANC-1, 4.58 µM; with ASPC1 it was 5.74 µM. Besides, the selectivity ratio was greater than 52.3 in data set [3], 47.6 in [7] and greater than 65.5 in [10]. The solubility result in data set [12] was “Soluble”. In addition, the Drug uptake entry in data set [4] was “Tde”; in data set [6] it was “Active”.

Turning to `C=Cc1c(C)c2cc3nc(c(CC(=O)O)c4[nH]c(cc5nc(cc1[nH]2)C(C)=C5CC)c(C)c4C(=O)O)C(CCC(=O)O)C3C` (configuration not stated), the results for the 50% inhibitory concentration (IC50) at 72 h in data set [2], in [5] and in data set [8] were 126 µM, 67 µM and 89 µM, respectively. For the same compound, the Activity in [1] stood at 9.88%. For the same compound, the half-maximal inhibitory concentration (IC50) with MIA PaCa-2 worked out at 15.8 µM; in the data set with PANC-1, 10.1 µM; in the data set with ASPC1, 19.5 µM. For the same compound, the selectivity ratio came out at 6.45 in [3], 5.61 in data set [7] and 6.6 in data set [10]. For the same compound, the solubility entry in data set [13] is “Soluble”. Further, the Drug uptake result in data set [4] was “Tde”.
